Laboratory results published in ChEMBL document CHEMBL3102784, “Salicylanilide diethyl phosphates: synthesis, antimicrobial activity and cytotoxicity” (Bioorg Med Chem, 2014).
Values after ≈ are worked out from the molar mass of the structure shown. Active and inactive are the calls of the source. The rule behind the calls is not given here.

Legend:
Nakaseomyces glabratus = experiment: Antifungal activity against Candida glabrata 20/I at 500 micromol/L after 24 to 48 hrs by broth microdilution method; format: functional, organism-based
Method in brief: (§1)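 Broth microdilution in RPMI 1640 with glutamine, fluconazole as reference. For yeasts, MIC is ≥80% growth reduction (IC80) versus control. For filamentous fungi, the value is expressed as IC50. Readings at 24 and 48 h.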

Escherichia coli = experiment: Antibacterial activity against Escherichia coli CCM 4517 at 500 micromol/L after 24 to 48 hrs by broth microdilution method; format: functional, organism-based
Method in brief: (§2)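 Broth microdilution in Mueller–Hinton broth, compounds dissolved in DMSO, tested over a dilution series from 500 downward. MIC taken as ≥95% growth reduction (IC95) versus drug-free control. Benzylpenicillin comparator. Readings at 24 and 48 h.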

Klebsiella pneumoniae [1] = experiment: Antibacterial activity against Klebsiella pneumoniae D 11750/08 at 500 micromol/L after 24 to 48 hrs by broth microdilution method; format: functional, organism-based; method in brief: as §2
Mycobacterium avium [2] = experiment: Antimycobacterial activity against isoniazid, rifampicin, ethambutol and ofloxacin-resistant Mycobacterium avium My 330/88 after 21 days; format: functional; settings: My 330/88, 504 h
Method in brief: (§3)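 Micromethod MIC in Šula's semisynthetic medium at 37 °C. Compounds added in DMSO at 1000 down to 0.032 µmol/L. Isoniazid standard in sterile water at 0.5–250 µmol/L. Inocula: H37Rv 10^3, M. avium 10^5, M. kansasii 10^4. Read at 14 and 21 d, plus 7 d for M. kansasii.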

Mycobacterium kansasii [3] = experiment: Antimycobacterial activity against Mycobacterium kansasii 6509/96 after 21 days; format: functional; settings: 6509/96, 504 h; method in brief: as §3
Candida tropicalis = experiment: Antifungal activity against Candida tropicalis 156 at 500 micromol/L after 24 to 48 hrs by broth microdilution method; format: functional, organism-based; method in brief: as §1
[4] = test system: Trichophyton mentagrophytes; experiment: Antifungal activity against Trichophyton mentagrophytes 445 after 72 hrs by broth microdilution method; format: functional; settings: Trichophyton mentagrophytes, 445, 72 h
Method in brief: (§4)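 Filamentous dermatophyte tested by broth microdilution in RPMI 1640 with glutamine, fluconazole as reference. Value expressed as IC50 relative to growth control. Read at 72 and 120 h.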

Candida albicans [5] = experiment: Antifungal activity against Candida albicans ATCC 44859 after 24 hrs by broth microdilution method; format: functional; settings: ATCC 44859, 24 h; method in brief: as §1
Lichtheimia corymbifera [6] = experiment: Antifungal activity against Absidia corymbifera 272 after 24 hrs by broth microdilution method; format: functional; settings: Lichtheimia corymbifera, 272, 24 h; method in brief: as §1
Staphylococcus aureus [7] = experiment: Antibacterial activity against methicillin-resistant Staphylococcus aureus H 5996/08 after 48 hrs by broth microdilution method; format: functional; settings: H 5996/08, 48 h; method in brief: as §2
Mycobacterium kansasii [8] = experiment: Antimycobacterial activity against Mycobacterium kansasii 6509/96 after 7 days; format: functional; settings: 6509/96, 168 h; method in brief: as §3
[9] = test system: Staphylococcus epidermidis; experiment: Antibacterial activity against Staphylococcus epidermidis H 6966/08 after 48 hrs by broth microdilution method; format: functional; settings: H 6966/08, 48 h; method in brief: as §2
[10] = test system: Mycobacterium tuberculosis; experiment: Antimycobacterial activity against Mycobacterium tuberculosis H37Rv My 331/88 after 21 days; format: functional; settings: H37Rv My 331/88, 504 h; method in brief: as §3
Enterococcus sp. = experiment: Antibacterial activity against Enterococcus sp. J 14365/08 at 500 micromol/L after 24 to 48 hrs by broth microdilution method; format: functional, organism-based; method in brief: as §2
[11] = test system: Mycobacterium tuberculosis; experiment: Antimycobacterial activity against Mycobacterium tuberculosis H37Rv My 331/88 after 14 days; format: functional; settings: H37Rv My 331/88, 336 h; method in brief: as §3
Mycobacterium kansasii [12] = experiment: Antimycobacterial activity against Mycobacterium kansasii My 235/80 after 21 days; format: functional; settings: My 235/80, 504 h; method in brief: as §3
Lichtheimia corymbifera [13] = experiment: Antifungal activity against Absidia corymbifera 272 after 48 hrs by broth microdilution method; format: functional; settings: Lichtheimia corymbifera, 272, 48 h; method in brief: as §1
[14] = test system: Staphylococcus epidermidis; experiment: Antibacterial activity against Staphylococcus epidermidis H 6966/08 after 24 hrs by broth microdilution method; format: functional; settings: H 6966/08, 24 h; method in brief: as §2
Aspergillus fumigatus [15] = experiment: Antifungal activity against Aspergillus fumigatus 231 after 48 hrs by broth microdilution method; format: functional; settings: Aspergillus fumigatus, 231, 48 h; method in brief: as §1
Pichia kudriavzevii [16] = experiment: Antifungal activity against Candida krusei E28 after 24 hrs by broth microdilution method; format: functional; settings: E28, 24 h; method in brief: as §1
Pichia kudriavzevii [17] = experiment: Antifungal activity against Candida krusei E28 after 48 hrs by broth microdilution method; format: functional; settings: E28, 48 h; method in brief: as §1
Mycobacterium avium [18] = experiment: Antimycobacterial activity against isoniazid, rifampicin, ethambutol and ofloxacin-resistant Mycobacterium avium My 330/88 after 14 days; format: functional; settings: My 330/88, 336 h; method in brief: as §3
Candida albicans [19] = experiment: Antifungal activity against Candida albicans ATCC 44859 after 48 hrs by broth microdilution method; format: functional; settings: ATCC 44859, 48 h; method in brief: as §1
Trichosporon asahii [20] = experiment: Antifungal activity against Trichosporon asahii 1188 after 48 hrs by broth microdilution method; format: functional; settings: Trichosporon asahii, 1188, 48 h; method in brief: as §1
Mycobacterium kansasii [21] = experiment: Antimycobacterial activity against Mycobacterium kansasii My 235/80 after 7 days; format: functional; settings: My 235/80, 168 h; method in brief: as §3
Klebsiella pneumoniae [22] = experiment: Antibacterial activity against ESBL-positive Klebsiella pneumoniae J 14368/08 at 500 micromol/L after 24 to 48 hrs by broth microdilution method; format: functional, organism-based; method in brief: as §2
Aspergillus fumigatus [23] = experiment: Antifungal activity against Aspergillus fumigatus 231 after 24 hrs by broth microdilution method; format: functional; settings: Aspergillus fumigatus, 231, 24 h; method in brief: as §1
Staphylococcus aureus [24] = experiment: Antibacterial activity against Staphylococcus aureus CCM 4516/08 after 48 hrs by broth microdilution method; format: functional; settings: CCM 4516/08, 48 h; method in brief: as §2
Mycobacterium kansasii [25] = experiment: Antimycobacterial activity against Mycobacterium kansasii 6509/96 after 14 days; format: functional; settings: 6509/96, 336 h; method in brief: as §3
Mycobacterium kansasii [26] = experiment: Antimycobacterial activity against Mycobacterium kansasii My 235/80 after 14 days; format: functional; settings: My 235/80, 336 h; method in brief: as §3
HepG2 = experiment: Cytotoxicity against human HepG2 cells after 24 hrs by CellTiter assay; format: cell-based; settings: HepG2, 24 h
Method in brief: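 HepG2 cells (passage 27–33) in MEM with 10% FBS, L-glutamine and NEAA, seeded at 1×10^4 per well. Treated next day with compounds at 0.1–100 µM (or 0.1–25 µmol/L), triplicates, <1% DMSO, for 24 h at 37 °C, 5% CO2. MTS reagent added for 2 h, absorbance read at 490 nm. IC50 taken against untreated (100%) and 10% DMSO (0%) controls.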

Pseudomonas aeruginosa = experiment: Antibacterial activity against Pseudomonas aeruginosa CCM 1961 at 500 micromol/L after 24 to 48 hrs by broth microdilution method; format: functional, organism-based; method in brief: as §2
Staphylococcus aureus [27] = experiment: Antibacterial activity against methicillin-resistant Staphylococcus aureus H 5996/08 after 24 hrs by broth microdilution method; format: functional; settings: H 5996/08, 24 h; method in brief: as §2
Trichosporon asahii [28] = experiment: Antifungal activity against Trichosporon asahii 1188 after 24 hrs by broth microdilution method; format: functional; settings: Trichosporon asahii, 1188, 24 h; method in brief: as §1
Staphylococcus aureus [29] = experiment: Antibacterial activity against Staphylococcus aureus CCM 4516/08 after 24 hrs by broth microdilution method; format: functional; settings: CCM 4516/08, 24 h; method in brief: as §2
[30] = test system: Trichophyton mentagrophytes; experiment: Antifungal activity against Trichophyton mentagrophytes 445 after 120 hrs by broth microdilution method; format: functional; settings: Trichophyton mentagrophytes, 445, 120 h; method in brief: as §4

| SMILES | Activity (Nakaseomyces glabratus) | Activity (Escherichia coli) | Activity (Klebsiella pneumoniae [1]) | MIC (Mycobacterium avium [2]) [µM] | MIC (Mycobacterium kansasii [3]) [µM] | Activity (Candida tropicalis) | MIC50 [4] [µM] | MIC80 (Candida albicans [5]) [µM] | MIC50 (Lichtheimia corymbifera [6]) [µM] | MIC95 (Staphylococcus aureus [7]) [µM] | MIC (Mycobacterium kansasii [8]) [µM] | MIC95 [9] [µM] | MIC [10] [µM] | Activity (Enterococcus sp.) | MIC [11] [µM] | MIC (Mycobacterium kansasii [12]) [µM] | MIC50 (Lichtheimia corymbifera [13]) [µM] | MIC95 [14] [µM] | MIC50 (Aspergillus fumigatus [15]) [µM] | MIC80 (Pichia kudriavzevii [16]) [µM] | further results |
| --- | --- | --- | --- | --- | --- | --- | --- | --- | --- | --- | --- | --- | --- | --- | --- | --- | --- | --- | --- | --- | --- |
| CCOP(=O)(OCC)Oc1cc(Cl)ccc1C(=O)Nc1ccc(Cl)cc1 | inactive | inactive | inactive | 8 (≈ 3.35 µg/mL) | 8 (≈ 3.35 µg/mL) | inactive | 500 (≈ 209 µg/mL) | > 500 | > 500 | > 500 | 4 (≈ 1.67 µg/mL) | 500 (≈ 209 µg/mL) | 4 (≈ 1.67 µg/mL) | inactive | 4 (≈ 1.67 µg/mL) | 8 (≈ 3.35 µg/mL) | > 500 | 250 (≈ 105 µg/mL) | > 500 | > 500 | MIC80 (Pichia kudriavzevii [17]): > 500 µM; MIC (Mycobacterium avium [18]): 8 µM (≈ 3.35 µg/mL); MIC80 (Candida albicans [19]): > 500 µM; MIC80 (Trichosporon asahii [20]): > 500 µM; MIC (Mycobacterium kansasii [21]): 4 µM (≈ 1.67 µg/mL); Activity (Klebsiella pneumoniae [22]): inactive; MIC50 (Aspergillus fumigatus [23]): > 500 µM; MIC95 (Staphylococcus aureus [24]): 250 µM (≈ 105 µg/mL); MIC (Mycobacterium kansasii [25]): 8 µM (≈ 3.35 µg/mL); MIC (Mycobacterium kansasii [26]): 4 µM (≈ 1.67 µg/mL); IC50 (HepG2): 5.6 µM; Activity (Pseudomonas aeruginosa): inactive; MIC95 (Staphylococcus aureus [27]): 500 µM (≈ 209 µg/mL); MIC80 (Trichosporon asahii [28]): > 500 µM; MIC95 (Staphylococcus aureus [29]): 125 µM (≈ 52.3 µg/mL); MIC50 [30]: 500 µM (≈ 209 µg/mL) |
| CCOP(=O)(OCC)Oc1cc(Cl)ccc1C(=O)Nc1ccc(C(F)(F)F)cc1 | inactive | inactive | inactive | 4 (≈ 1.81 µg/mL) | 2 (≈ 0.904 µg/mL) | inactive | 250 (≈ 113 µg/mL) | > 500 | > 500 | 62.5 (≈ 28.2 µg/mL) | 1 (≈ 0.452 µg/mL) | 31.2 (≈ 14.1 µg/mL) | 1 (≈ 0.452 µg/mL) | inactive | 1 (≈ 0.452 µg/mL) | 1 (≈ 0.452 µg/mL) | > 500 | 31.2 (≈ 14.1 µg/mL) | > 500 | > 500 | MIC80 (Pichia kudriavzevii [17]): > 500 µM; MIC (Mycobacterium avium [18]): 4 µM (≈ 1.81 µg/mL); MIC80 (Candida albicans [19]): > 500 µM; MIC80 (Trichosporon asahii [20]): > 500 µM; MIC (Mycobacterium kansasii [21]): 0.5 µM (≈ 0.226 µg/mL); Activity (Klebsiella pneumoniae [22]): inactive; MIC50 (Aspergillus fumigatus [23]): > 500 µM; MIC95 (Staphylococcus aureus [24]): 31.2 µM (≈ 14.1 µg/mL); MIC (Mycobacterium kansasii [25]): 2 µM (≈ 0.904 µg/mL); MIC (Mycobacterium kansasii [26]): 1 µM (≈ 0.452 µg/mL); IC50 (HepG2): 2.51 µM; Activity (Pseudomonas aeruginosa): inactive; MIC95 (Staphylococcus aureus [27]): 62.5 µM (≈ 28.2 µg/mL); MIC80 (Trichosporon asahii [28]): > 500 µM; MIC95 (Staphylococcus aureus [29]): 31.2 µM (≈ 14.1 µg/mL); MIC50 [30]: 250 µM (≈ 113 µg/mL) |
